“Also recorded” adds a separate entry of the source. Like-named read-outs stand apart in the source and are kept apart here.

The test system of series [1] is L929 cells. The series is described as follows: TNF-α-induced L929 cytotoxicity. The series is classed as cell-based. Conditions: 25–200 μM, 10 ng/mL TNF-α and 1 μg/mL actinomycin D, 18 h. A digest of the protocol:
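L929 cells seeded at 2.0 × 10⁴ cells/well and cultured overnight. Test compound (25–200 μM) was premixed with 10 ng/mL TNF-α plus 1 μg/mL actinomycin D, then added for 18 h. Viability was read by microscopy and CCK-8 (OD 450 nm). %I = (OD AMD+TNF+compound − OD AMD+TNF)/(OD AMD − OD AMD+TNF) × 100. Three independent experiments in triplicate, mean ± SEM.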

Series [2] concerns the target T1, TNFR1 (Homo sapiens, UniProt P19438).
T1 sequence (P19438 30-455): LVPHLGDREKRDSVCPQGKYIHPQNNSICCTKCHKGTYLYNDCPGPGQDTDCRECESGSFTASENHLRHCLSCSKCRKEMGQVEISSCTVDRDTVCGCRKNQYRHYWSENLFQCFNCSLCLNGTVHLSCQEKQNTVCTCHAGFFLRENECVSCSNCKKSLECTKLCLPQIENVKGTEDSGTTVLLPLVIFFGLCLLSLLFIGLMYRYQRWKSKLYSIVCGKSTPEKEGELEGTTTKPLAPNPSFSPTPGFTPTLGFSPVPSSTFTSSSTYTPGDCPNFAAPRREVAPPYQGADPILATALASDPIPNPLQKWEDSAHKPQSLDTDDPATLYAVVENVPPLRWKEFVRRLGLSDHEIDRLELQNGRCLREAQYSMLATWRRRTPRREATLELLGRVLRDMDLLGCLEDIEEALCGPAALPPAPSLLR
Kind of series: SPR-based binding assay, immobilized TNFR1. Conditions: read-out: Kd for TNFR1, 4 to 256 μM, steady-state affinity model. A digest of the protocol: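 Human TNFR1 in 10 mM sodium acetate, pH 5.5, amine-coupled to a CM5 chip. Single-concentration screen at 50 μM in PBS with 5% DMSO, 120 s injection at 30 μL/min. For affinity, 4–256 μM in the same buffer was passed over reference and active channels at 30 μL/min, with 120 s association and 120 s dissociation. Kd from a steady-state affinity fit.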

Series [3] deals with TNFR1. Conditions: cited from earlier work.
Series [4] addresses TNF-α (Homo sapiens, UniProt P01375). Kind of series: SPR-based binding assay, immobilized TNF-α. Conditions: read-out: Kd (μM) TNF-α, 2–128 μM, PBS with 5% DMSO. A digest of the protocol: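 Human TNF-α at 50 μg/mL in 10 mM sodium acetate, pH 5.0, amine-coupled to a CM5 chip. Hits were screened at 50 μM in PBS running buffer with 5% DMSO. A 2–128 μM concentration series was injected for 120 s, with 120 s dissociation. Kd came from fitting the sensorgrams in evaluation software. Representative of three independent experiments.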

Series [5] has as its target TNF-α. Conditions: read-out: Kd TNF-α; cited from earlier work.

Sequence of TNF-α (Homo sapiens, UniProt P01375) (P01375 77-233 limits assumed): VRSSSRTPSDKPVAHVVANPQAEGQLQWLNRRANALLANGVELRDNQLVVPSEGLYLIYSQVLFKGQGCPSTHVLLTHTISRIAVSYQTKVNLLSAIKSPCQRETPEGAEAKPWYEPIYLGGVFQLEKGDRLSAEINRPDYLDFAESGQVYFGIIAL

With `O=C(NCc1ccc2c(c1)OCO2)C1CCCN(c2ncnc3nc[nH]c23)C1` (centres unmarked) [Compound R1], the “Inhibition of TNF-α-mediated cytotoxicity on L929 cells (in words)” value (shortened to “Inhibition”) in series [1] is “dose-dependent inhibition; also recorded: activities similar to that of C87”. For the same compound, in series [2], the Kd (usually a measure of binding affinity in units of concentration) is 16 µM.

Consider TNF-α, for which the Kd in series [3] (read-out: Kd for binding of TNF-α to TNFR1) is 0.00176 µM.

“physcion-8-O-β-D-monoglucoside [reference compound]”: the Kd in series [3] (read-out: Kd TNFR1) was 0.376 µM.

For the compound `O=C1Nc2c(S(=O)(=O)Nc3ccccc3)cc(S(=O)(=O)Nc3ccccc3)c3cccc1c23` [Compound T2], the “Inhibition” value in series [1] was “no activity”. In series [4], the Kd worked out at 58 µM.

Turning to `O=c1c(N=Nc2nc3ccccc3s2)c(-c2ccccc2)[nH]n1-c1ccc([N+](=O)[O-])cc1` [Compound T1], the “Inhibition” value in series [1] is on record as “dose-dependent inhibition; also recorded: activities similar to that of C87”. For the same compound, the Kd in series [4] is 11 µM.

Turning to `O=C(O)CCC(=O)Nc1sc2c(c1C(=O)Nc1cccc3ccccc13)CCCC2` [Compound T4], the “Inhibition” value in series [1] is “no activity”. Further, the dissociation constant Kd in series [4] is 113 µM.

For the compound `Cc1cc2occ(CN(C)CCN(C)Cc3cn(-c4cccc(C(F)(F)F)c4)c4ccccc34)c(=O)c2cc1C` [SPD-304], the dissociation constant (Kd) in series [5] was 5.36 µM.

(Values after publication PMC6732210 (Journal of chemical information and modeling, 2017).)
